Measurements reported in ChEMBL document CHEMBL5724801, “EUbOPEN Chemogenomics Library - Multiplex” (2024).
Several values for one entry are separate records, joined by “and”; a condition that tells them apart may be missing. Equal values may be shown once.

System: HEK-293T
Assay: Multiplex assay against HEK293T
Assay type: toxicity, cell-based
Conditions: human
Method in brief: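 Values for tubulin, mitochondrial-mass and membrane-permeability phenotypes are per cents of cells with healthy nuclei. These cells were identified by CellPathfinder machine-learning gating of live cells that had been stained at seeding with Hoechst33342, BioTracker Green Microtubule Cytoskeleton Dye, MitoTracker Red and Annexin V Alexa Fluor 680 and imaged on a CQ1 microscope at 37°C and 5% CO2 after compound addition. The gating first set Hoechst high-intensity objects apart from normal cells, then split normal cells into healthy, pyknosed or fragmented nuclei, and pyknosed cells into mitotic or apoptotic.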

[1] = 12 h, 1 µM, compound concentration 1 uM
[2] = 12 h, 10 µM, compound concentration 10 uM
[3] = 24 h, 1 µM, compound concentration 1 uM
[4] = 24 h, 10 µM, compound concentration 10 uM
[5] = 48 h, 1 µM, compound concentration 1 uM
[6] = 48 h, 10 µM, compound concentration 10 uM

## C[C@H](NC(=O)c1c(C(F)F)nn(C)c1Oc1cccc(C(F)(F)F)c1)c1ccc(C(=O)O)cc1 [PALUPIPRANT]
[1]
  Population Apoptotic (%): 40% and 27%
  Population Fragmented Nuclei (%): 6%
  Population Healthy Nuclei (%): 80% and 83%
  Population Hoechst High Intensity Objects (%): 7% and 5%
  Population Membrane Permeable-Phenotype (%): 0%
  Population Mitochondria Different-Phenotype (%): 44% and 60%
  Population Mitotic Cells (%): 59% and 72%
  Population Normal (%): 92% and 94%
  Population Pyknosed Nuclei (%): 13% and 10%
  Population Tubulin-Different-Phenotype (%): 28%
  Total Cell Count: 407 and 475
[2]
  Population Apoptotic (%): 38% and 60%
  Population Fragmented Nuclei (%): 7% and 5%
  Population Healthy Nuclei (%): 76% and 77%
  Population Hoechst High Intensity Objects (%): 7% and 10%
  Population Membrane Permeable-Phenotype (%): 0%
  Population Mitochondria Different-Phenotype (%): 55% and 68%
  Population Mitotic Cells (%): 61% and 40%
  Population Normal (%): 92% and 89%
  Population Pyknosed Nuclei (%): 16% and 17%
  Population Tubulin-Different-Phenotype (%): 40% and 27%
  Total Cell Count: 371 and 293
[3]
  Population Apoptotic (%): 36% and 46%
  Population Fragmented Nuclei (%): 9% and 7%
  Population Healthy Nuclei (%): 80% and 83%
  Population Hoechst High Intensity Objects (%): 5% and 4%
  Population Membrane Permeable-Phenotype (%): 1% and 0%
  Population Mitochondria Different-Phenotype (%): 27% and 35%
  Population Mitotic Cells (%): 63% and 53%
  Population Normal (%): 94% and 95%
  Population Pyknosed Nuclei (%): 10% and 9%
  Population Tubulin-Different-Phenotype (%): 18% and 19%
  Total Cell Count: 527 and 604
[4]
  Population Apoptotic (%): 26% and 55%
  Population Fragmented Nuclei (%): 9% and 7%
  Population Healthy Nuclei (%): 74% and 79%
  Population Hoechst High Intensity Objects (%): 3% and 7%
  Population Membrane Permeable-Phenotype (%): 0%
  Population Mitochondria Different-Phenotype (%): 46% and 52%
  Population Mitotic Cells (%): 73% and 44%
  Population Normal (%): 96% and 92%
  Population Pyknosed Nuclei (%): 16% and 13%
  Population Tubulin-Different-Phenotype (%): 29% and 19%
  Total Cell Count: 465 and 353
[5]
  Population Apoptotic (%): 25% and 21%
  Population Fragmented Nuclei (%): 13% and 14%
  Population Healthy Nuclei (%): 79% and 78%
  Population Hoechst High Intensity Objects (%): 2% and 4%
  Population Membrane Permeable-Phenotype (%): 1% and 0%
  Population Mitochondria Different-Phenotype (%): 17% and 18%
  Population Mitotic Cells (%): 75% and 78%
  Population Normal (%): 97% and 95%
  Population Pyknosed Nuclei (%): 7% and 6%
  Population Tubulin-Different-Phenotype (%): 13% and 9%
  Total Cell Count: 916 and 867
[6]
  Population Apoptotic (%): 29% and 28%
  Population Fragmented Nuclei (%): 18% and 15%
  Population Healthy Nuclei (%): 75% and 77%
  Population Hoechst High Intensity Objects (%): 1% and 3%
  Population Membrane Permeable-Phenotype (%): 1% and 0%
  Population Mitochondria Different-Phenotype (%): 24% and 28%
  Population Mitotic Cells (%): 70% and 71%
  Population Normal (%): 98% and 96%
  Population Pyknosed Nuclei (%): 6%
  Population Tubulin-Different-Phenotype (%): 16% and 17%
  Total Cell Count: 821 and 554

## O=C(NCC(=O)N1CC[C@H](N[C@H]2CC[C@@](O)(c3ccc(-c4ncccn4)cn3)CC2)C1)c1cccc(C(F)(F)F)c1 [PF-4136309]
[1]
  Population Apoptotic (%): 44% and 34%
  Population Fragmented Nuclei (%): 6% and 5%
  Population Healthy Nuclei (%): 80%
  Population Hoechst High Intensity Objects (%): 4% and 6%
  Population Membrane Permeable-Phenotype (%): 0%
  Population Mitochondria Different-Phenotype (%): 41% and 56%
  Population Mitotic Cells (%): 56% and 66%
  Population Normal (%): 95% and 93%
  Population Pyknosed Nuclei (%): 13%
  Population Tubulin-Different-Phenotype (%): 32% and 15%
  Total Cell Count: 393 and 389
[2]
  Population Apoptotic (%): 39% and 48%
  Population Fragmented Nuclei (%): 7% and 3%
  Population Healthy Nuclei (%): 76% and 81%
  Population Hoechst High Intensity Objects (%): 7% and 6%
  Population Membrane Permeable-Phenotype (%): 0%
  Population Mitochondria Different-Phenotype (%): 53% and 75%
  Population Mitotic Cells (%): 60% and 51%
  Population Normal (%): 92% and 93%
  Population Pyknosed Nuclei (%): 15% and 14%
  Population Tubulin-Different-Phenotype (%): 55% and 45%
  Total Cell Count: 358 and 295
[3]
  Population Apoptotic (%): 25% and 39%
  Population Fragmented Nuclei (%): 10% and 8%
  Population Healthy Nuclei (%): 80%
  Population Hoechst High Intensity Objects (%): 2% and 5%
  Population Membrane Permeable-Phenotype (%): 0%
  Population Mitochondria Different-Phenotype (%): 26% and 31%
  Population Mitotic Cells (%): 74% and 60%
  Population Normal (%): 97% and 94%
  Population Pyknosed Nuclei (%): 9% and 11%
  Population Tubulin-Different-Phenotype (%): 15% and 13%
  Total Cell Count: 561 and 485
[4]
  Population Apoptotic (%): 35% and 57%
  Population Fragmented Nuclei (%): 10% and 8%
  Population Healthy Nuclei (%): 73% and 80%
  Population Hoechst High Intensity Objects (%): 7% and 5%
  Population Membrane Permeable-Phenotype (%): 1% and 0%
  Population Mitochondria Different-Phenotype (%): 39% and 54%
  Population Mitotic Cells (%): 64% and 42%
  Population Normal (%): 92% and 94%
  Population Pyknosed Nuclei (%): 16% and 11%
  Population Tubulin-Different-Phenotype (%): 36% and 27%
  Total Cell Count: 450 and 384
[5]
  Population Apoptotic (%): 18% and 27%
  Population Fragmented Nuclei (%): 16%
  Population Healthy Nuclei (%): 78% and 77%
  Population Hoechst High Intensity Objects (%): 0% and 2%
  Population Membrane Permeable-Phenotype (%): 1% and 0%
  Population Mitochondria Different-Phenotype (%): 14% and 16%
  Population Mitotic Cells (%): 81% and 72%
  Population Normal (%): 99% and 97%
  Population Pyknosed Nuclei (%): 4% and 5%
  Population Tubulin-Different-Phenotype (%): 9% and 11%
  Total Cell Count: 1007 and 907
[6]
  Population Apoptotic (%): 31% and 43%
  Population Fragmented Nuclei (%): 13% and 11%
  Population Healthy Nuclei (%): 75% and 79%
  Population Hoechst High Intensity Objects (%): 5% and 4%
  Population Membrane Permeable-Phenotype (%): 0%
  Population Mitochondria Different-Phenotype (%): 34% and 46%
  Population Mitotic Cells (%): 68% and 56%
  Population Normal (%): 94% and 95%
  Population Pyknosed Nuclei (%): 11% and 8%
  Population Tubulin-Different-Phenotype (%): 23% and 30%
  Total Cell Count: 636 and 468
